Experimental data collected from several papers.
Lines come from different studies, so protocols differ.

| Compound | species | medium | route | dose | setting | endpoint | result |
| --- | --- | --- | --- | --- | --- | --- | --- |
| CC(C)(C)c1ccc(O)c(CN(Cc2cc(C(C)(C)C)ccc2O)C2CCC(NC(N)=O)CC2)c1 (stereo not shown) | male C57BL/6 mouse | brain | oral | 10 mg/kg | single dose | tissue/plasma ratio | 0.64 |
| CC(C)(NC(=O)O[C@@H]1CN2CCC1CC2)c1csc(-c2ccc(F)cc2)n1 | female CD-1 mouse | brain | intraperitoneal | 10 mg/kg | single dose | tissue/plasma ratio | 0.86 |
| CN(C(=O)n1cnc(-c2ccc[n+]([O-])c2)c1)C1CCCCC1 | male cynomolgus monkey | plasma | oral | 0.3 mg/kg |  | Tmax | 2 h |
| COc1cc(C(=O)NC2CCN(C)CC2)c(F)cc1Nc1ncc(C(F)(F)F)c(Oc2cccc3c2C(=O)N(C)C3)n1 | human | plasma | oral | 25 mg | multiple doses, once daily, steady state, patients | AUC | 5.1 µM·h |
| CC(C)n1cc(C#N)c2cc(-n3cc(C(=O)O)cn3)ccc21 | male human | plasma | oral | 600 mg | single dose, fasted, healthy volunteers | AUC(0-inf) | 99800 ng·h/mL |
| CCc1nc2c(C)cc(N3CCN(CC(=O)N4CC(O)C4)CC3)cn2c1N(C)c1nc(-c2ccc(F)cc2)c(C#N)s1 | human | plasma | oral | 150 mg | fed, healthy volunteers | AUC(0-inf) | 6400 ng·h/mL |
| O=C(O)C1CCN(c2ncc(-c3ccc4c(c3)OCCCO4)s2)CC1 | male Swiss mouse | brain | oral | 30 mg/kg | single dose | tissue/plasma ratio | 0.028 |
| CC(C)(O)c1ccccc1-c1ccc2[nH]c(/C=C/c3ccc(C(F)(F)F)cc3)nc2c1 | male human | plasma | oral | 2 mg | single dose, fasted | AUC(0-t) | 94.7 ng·h/mL |
| Cn1cc(-c2ccc(S(=O)(=O)[C@@H]3C[C@@H](C(=O)NC4(C#N)CC4)N(C(=O)C4(C(F)(F)F)CC4)C3)c(C(F)(F)F)c2)cn1 | human | plasma | oral | 600 mg | single dose, fasted, healthy volunteers | AUC(0-inf) | 28700 ng·h/mL |
| COc1ccc([C@@H]2CN(C(=O)[C@@H](O)CO)C[C@@]2(C)[C@@H](C)O)cc1OC1CN(c2ccc(C)cn2)C1 | human | plasma | oral | 0.1 mg | single dose, healthy volunteers | AUC(0-inf) | 59.1 ng·h/mL |
